# Measured values reported in ChEMBL document CHEMBL1129448, “Neurosteroid analogues. 4. The effect of methyl substitution at the C-5 and C-10 positions of neurosteroids on electrophysiological activity at GABAA receptors” (1996).
# Experiments:
# [1] = species on record: Rattus norvegicus; assay: Compound was evaluated at 10 uM for its ability to initiate (gate) a current in the absence of GABA in cultured postnatal rat hippocampal neurons; type: functional; set-up: unit not given here
# Summary of the method: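 Whole-cell voltage clamp of cultured postnatal rat hippocampal neurons at -60 mV. Compound at 10 µM was applied without GABA by pressure ejection (500 ms, 10-20 psi) from a pipet within 5 µm. CsCl-based pipet solution, pH 7.3. DMSO final <0.2%. Peak directly gated current is expressed relative to the same cell's response to 2 µM GABA alone. Mean ± SEM, N cells.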
# [2] = species on record: Rattus norvegicus; assay: Compound was evaluated at 10 uM GABA-mediated current in cultured postnatal rat hippocampal neurons; type: functional
# Summary of the method: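 Whole-cell voltage clamp of cultured postnatal rat hippocampal neurons held at -60 mV. Compound at 10 µM was co-applied with 2 µM GABA by pressure ejection (500 ms jet, 10-20 psi) from a pipet within 5 µm of the cell. Pipet solution was CsCl-based, pH 7.3. DMSO final <0.2%. Current is given as % of 2 µM GABA alone (100% = no change). Mean ± SEM, N cells.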
smiles,measurement,setting,value
C[C@]12CC[C@@H](O)C[C@H]1CC[C@@H]1[C@@H]2CC[C@]2(C)[C@@H](C#N)CC[C@@H]12,Gated current,[1],68
same,Potentation,[2],1297
C[C@]12CC[C@@H]3[C@H](CC[C@]4(C)[C@@H](C#N)CC[C@@H]34)[C@H]1CC[C@@H](O)C2,Gated current,[1],28
same,Potentation,[2],452
CC(=O)[C@H]1CC[C@H]2[C@@H]3CC[C@@H]4C[C@H](O)CC[C@@H]4[C@H]3CC[C@]12C,Gated current,[1],110
same,Potentation,[2],754
CC(=O)[C@H]1CC[C@H]2[C@@H]3CCC4C[C@H](O)CC[C@@H]4[C@H]3CC[C@]12C (stereo partly drawn),Gated current,[1],46
same,Potentation,[2],926
CC12CC[C@@H]3[C@H](CC[C@]4(C)[C@@H](C#N)CC[C@@H]34)[C@H]1CC[C@@H](O)C2 (stereo partly drawn),Gated current,[1],0
same,Potentation,[2],92
CC(=O)[C@H]1CC[C@H]2[C@@H]3CC[C@]4(C)C[C@H](O)CC[C@@H]4[C@H]3CC[C@]12C,Gated current,[1],12
same,Potentation,[2],652
CC(=O)[C@H]1CC[C@H]2[C@@H]3CCC4(C)C[C@H](O)CC[C@@H]4[C@H]3CC[C@]12C (stereo partly drawn),Gated current,[1],0
same,Potentation,[2],110
CC(=O)[C@H]1CC[C@H]2[C@@H]3CC[C@]4(C)C[C@H](O)CC[C@]4(C)[C@H]3CC[C@]12C,Gated current,[1],24
same,Potentation,[2],498
CC(=O)[C@H]1CC[C@H]2[C@@H]3CCC4(C)C[C@H](O)CC[C@]4(C)[C@H]3CC[C@]12C (stereo partly drawn),Gated current,[1],3
same,Potentation,[2],294
C[C@]12CC[C@H]3[C@@H](CCC4C[C@H](O)CC[C@@H]43)[C@@H]1CC[C@@H]2C#N (stereo partly drawn),Gated current,[1],42
same,Potentation,[2],1721
C[C@]12CC[C@H]3[C@@H](CC[C@@H]4C[C@H](O)CC[C@@H]43)[C@@H]1CC[C@@H]2C#N,Gated current,[1],41
same,Potentation,[2],1823
C[C@]12CC[C@@H](O)C[C@@H]1CC[C@@H]1[C@@H]2CC[C@]2(C)[C@@H](C#N)CC[C@@H]12,Gated current,[1],32
same,Potentation,[2],1829
CC(=O)[C@H]1CC[C@H]2[C@@H]3CC[C@H]4C[C@H](O)CC[C@]4(C)[C@H]3CC[C@]12C [BREXANOLONE],Gated current,[1],26
same,Potentation,[2],1111
CC(=O)[C@H]1CC[C@H]2[C@@H]3CC[C@@H]4C[C@H](O)CC[C@]4(C)[C@H]3CC[C@]12C [ELTANOLONE],Gated current,[1],49
same,Potentation,[2],1023
